Assay results published in PMC6482957 (Nature structural & molecular biology, 2018).
Numbering of substitutions follows the chain as printed. Names and notes keep the numbering of the source.

Tests used:
p300-ZZ = test: 1H,15N HSQC NMR titration, p300-ZZ; assay type: binding, human
Outline: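 Human p300 ZZ (aa 1663–1713) carried an N-terminal His-tag and was expressed in BL21(DE3) RIL in M9 with 15NH4Cl and 0.05 mM ZnCl2. Induction was 0.2 mM IPTG, overnight at 18 °C. Protein was Ni-NTA purified and the tag cleaved. 0.1 mM sample in 20 mM Tris-HCl pH 7.0, 100 mM NaCl, 5 mM DTT, 8% D2O. Unlabeled HAT domain (1:2) was added first, then H3 peptide; chemical shift changes were monitored at 298K.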

[1] = tested on: chromatin of H1299 cells (FLAG, H3K18ac, H3K27ac); test: ChIP-seq / ChIP-qPCR in H1299 stable cells; assay type: cell-based, human; conditions: for Chromatin binding / H3K18ac and H3K27ac occupancies: ChIP-seq, H1299
Outline: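 H1299 cells (RPMI, 10% FBS) were lentivirally transduced with FLAG-p300-BRPHZT (wild type or mutant) and blasticidin-selected for 4–6 days. Cells were crosslinked with 1% formaldehyde for 10 min, quenched with 125 mM glycine, and nuclei were lysed in 1% SDS buffer and sonicated. Chromatin was immunoprecipitated overnight at 4 °C with 2–4 μg antibody, washed in low-salt, high-salt and LiCl buffers, and reverse-crosslinked. DNA went to SYBR qPCR (IgG or H3 normalization, two negative-control loci) or sequencing.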

chromatin in H1299 cells = test: Chromatin association of FLAG-p300BRPHZT; assay type: cell-based, human; conditions: H1299 stable cells, ChIP-western and salt fractionation
Outline: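 H1299 cells stably expressing FLAG-p300-BRPHZT variants were used. For protein-ChIP, cells were formaldehyde-crosslinked and nuclear lysates sonicated, then pulled down overnight at 4 °C on anti-FLAG M2 agarose. Beads were washed in low-salt, high-salt and LiCl buffers, and bound protein was read by western blot. For salt fractionation, cells were swollen in hypotonic HEPES buffer and nuclei isolated, then nuclei were extracted 30 min at 4 °C in glycerol wash buffer with 75 mM NaCl and the supernatant collected.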

[2] = tested on: histone acetylation in H1299 cells; test: Histone acetylation levels in H1299 stable cells; assay type: cell-based, human; conditions: n = 3; for H3K4, H3K9 and H4 acetylation / Increase of H3K18 and H3K27 acetylation: p300-BRPHZT
[3] = molecular target: T1, p300 HAT-ZZ domain (aa 1287–1713, Y1467F) (human, UniProt Q09472 1287-1713, Y1467F); test: NMR titration
T1 sequence: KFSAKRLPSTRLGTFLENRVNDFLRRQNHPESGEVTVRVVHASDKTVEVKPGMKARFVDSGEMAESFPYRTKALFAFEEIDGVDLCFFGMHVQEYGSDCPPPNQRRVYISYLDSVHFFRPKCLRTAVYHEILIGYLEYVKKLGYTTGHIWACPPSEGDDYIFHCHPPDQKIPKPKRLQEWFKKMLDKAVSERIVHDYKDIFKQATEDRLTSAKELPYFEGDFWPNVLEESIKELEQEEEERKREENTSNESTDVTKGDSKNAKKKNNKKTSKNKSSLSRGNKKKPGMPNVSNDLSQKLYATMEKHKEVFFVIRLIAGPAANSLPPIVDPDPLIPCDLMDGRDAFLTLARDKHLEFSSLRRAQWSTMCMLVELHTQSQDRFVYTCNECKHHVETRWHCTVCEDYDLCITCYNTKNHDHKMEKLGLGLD

[4] = molecular target: T2, human p300 ZZ domain (aa 1663–1713) (human, UniProt Q09472 1663-1713); test: crystal structure
T2 sequence: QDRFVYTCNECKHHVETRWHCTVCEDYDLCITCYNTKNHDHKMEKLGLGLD

[5] = molecular target: T2, human p300 ZZ domain (aa 1663–1713); test: NMR titration
[6] = tested on: BD-RING-PHD (BRP) region of p300; test: 1H,15N HSQC NMR titration, p300 BD-RING-PHD; assay type: binding, human; conditions: 15N-labeled BD-RING-PHD, 298K, pH 7.0

Molecule: H4_1–9(Ser1): H4_1–9(Ser1) (SGRGKGGKG)
- Binding to p300-ZZ (p300-ZZ; authors' conclusion from NMR titration): almost negligible binding

B1: N1671A: p300 BRPHZT loss-of-function mutation of ZZ (protein)
chain: TQSSPAPGQSKKKIFKPEELRQALMPTLEALYRQDPESLPFRQPVDPQLLGIPDYFDIVKSPMDLSTIKRKLDTGQYQEPWQYVDDIWLMFNNAWLYNRKTSRVYKYCSKLSEVFEQEIDPVMQSLGYCCGRKLEFSPQTLCCYGKQLCTIPRDATYYSYQNRYHFCEKCFNEIQGESVSLGDDPSQPQTTINKEQFSKRKNDTLDPELFVECTECGRKMHQICVLHHEIIWPAGFVCDGCLKKSARTRKENKFSAKRLPSTRLGTFLENRVNDFLRRQNHPESGEVTVRVVHASDKTVEVKPGMKARFVDSGEMAESFPYRTKALFAFEEIDGVDLCFFGMHVQEYGSDCPPPNQRRVYISYLDSVHFFRPKCLRTAVYHEILIGYLEYVKKLGYTTGHIWACPPSEGDDYIFHCHPPDQKIPKPKRLQEWYKKMLDKAVSERIVHDYKDIFKQATEDRLTSAKELPYFEGDFWPNVLEESIKELEQEEEERKREENTSNESTDVTKGDSKNAKKKNNKKTSKNKSSLSRGNKKKPGMPNVSNDLSQKLYATMEKHKEVFFVIRLIAGPAANSLPPIVDPDPLIPCDLMDGRDAFLTLARDKHLEFSSLRRAQWSTMCMLVELHTQSQDRFVYTCAECKHHVETRWHCTVCEDYDLCITCYNTKNHDHKMEKLGLGLDDESNNQQAAATQSPGDSRRLSIQRCIQSLVHACQCRNANCSLPSCQKMKRVVQHTKGCKRKTNGGCPICKQLIALCCYHAKHCQENKCPVPFCLNIKQKLRQQQLQHRLQQAQMLRR
modifications: left off: FLAG, end not stated, kept
- Chromatin binding [1]: incapable of gaining the chromatin binding
- H3K18ac and H3K27ac occupancies [1]: no increase
- Association of p300 BRPHZT with chromatin (chromatin in H1299 cells): substantially reduced
- H3K4, H3K9 and H4 acetylation [2]: without affecting
- Increase of H3K18 and H3K27 acetylation [2]: greatly attenuated

B2: WT p300-BRPHZT: p300 BD-RING-PHD-HAT-ZZ-TAZ2 region (BRPHZT, amino acids 1035–1830) (protein)
chain: B1 chain with A637N
modifications: left off: FLAG, end not stated, kept
- H3K18ac and H3K27ac occupancies [1]: evident increase
- Number of p300-BRPHZT binding sites (FLAG ChIP-seq) ([1]; M2 Flag antibody, H1299, MACS p ≤1e−8): 679
- Global levels of acetylation at all sites tested ([2]; whole cell extract): increased

B3: N1132A: p300 BRPHZT BD mutation that abrogates acetyllysine binding (protein)
chain: B1 chain with N98A, A637N
modifications: left off: FLAG, end not stated, kept
- p300-BRPHZT occupancy and H3K18ac and H3K27ac levels at target gene regions ([1]; ChIP-qPCR, H1299, n = 3): decrease
- Association of p300 BRPHZT with chromatin (chromatin in H1299 cells): substantially reduced

B4: D1690A (protein)
chain: B1 chain with A637N, D656A
modifications: left off: FLAG, end not stated, kept
- Chromatin binding [1]: incapable of gaining the chromatin binding
- H3K18ac and H3K27ac occupancies [1]: no increase
- Association of p300 BRPHZT with chromatin (chromatin in H1299 cells): substantially reduced
- H3K4, H3K9 and H4 acetylation [2]: without affecting
- Increase of H3K18 and H3K27 acetylation [2]: greatly attenuated

B5: p300 BD-RING-PHD region (aa 1047–1278) (domain or fragment)
chain: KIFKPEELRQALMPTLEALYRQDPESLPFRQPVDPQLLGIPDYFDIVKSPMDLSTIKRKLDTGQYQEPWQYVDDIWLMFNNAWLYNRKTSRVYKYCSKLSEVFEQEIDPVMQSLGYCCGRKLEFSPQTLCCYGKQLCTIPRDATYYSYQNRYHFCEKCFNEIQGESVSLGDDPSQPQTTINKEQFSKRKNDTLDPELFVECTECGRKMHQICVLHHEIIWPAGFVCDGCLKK
- binding result [3]: binds

Molecule: ARTKQT [histone H3 tail (residues 1–6)]
- binding result [4]: binds

Molecule: VRTKQT [H3A1V1–6]
- fold reduction in binding against the peptide with Ala1 [5]: ~3 fold

B6: HAT domain: p300 HAT domain (aa 1287–1663, Y1467F) (protein)
chain: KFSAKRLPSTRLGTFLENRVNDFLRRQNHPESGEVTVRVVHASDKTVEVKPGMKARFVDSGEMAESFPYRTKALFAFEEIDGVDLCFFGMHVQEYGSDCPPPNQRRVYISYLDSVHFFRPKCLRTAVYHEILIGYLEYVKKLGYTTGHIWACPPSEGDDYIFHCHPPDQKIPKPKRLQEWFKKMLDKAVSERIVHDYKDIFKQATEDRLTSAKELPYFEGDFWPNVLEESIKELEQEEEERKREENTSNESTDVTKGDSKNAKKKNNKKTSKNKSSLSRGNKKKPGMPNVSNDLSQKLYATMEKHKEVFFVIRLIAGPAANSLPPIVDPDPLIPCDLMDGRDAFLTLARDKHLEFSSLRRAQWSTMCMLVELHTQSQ
modifications: left off: His-tag, N-terminal, cleaved
- Interaction with BD-RING-PHD [6]: rapid disappearance of resonances
- Resonance perturbations in p300-ZZ in presence of HAT domain (p300-ZZ; HSQC, 298K, pH 7.0, HAT (1:2 molar ratio) added first, then peptide): very small changes in ZZ
- Interaction between isolated HAT and ZZ domains (p300-ZZ; HSQC, p300-ZZ with unlabeled HAT (1:2 molar ratio)): interact only weakly

B7: HAT-ZZ: HAT-ZZ domain (aa 1287–1713, Y1467F) (protein)
chain: T1 sequence
modifications: left off: His-tag, N-terminal, cleaved
- Interaction with BD-RING-PHD [6]: weakened
